Experimental data: ChEMBL document CHEMBL2046290, “Ureido-substituted sulfamates show potent carbonic anhydrase IX inhibitory and antiproliferative activities against breast cancer cell lines” (Bioorg Med Chem Lett, 2012)
Active and inactive are the calls of the source. No cut-off for these calls is given here.

Legend:
MCF-10A = assay: Antiproliferative activity against human MCF10A cells at 100 uM after 5 days by SRB assay under normoxic condition; type: functional, cell-based
Outline: (§1)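 Cells seeded at 1 × 10^3 per well, adhered 48 h, medium removed, then exposed to compound at 100 μM. After 5 days, growth measured by SRB: fixed with cold 25% TCA 1 h at 4 °C, stained with SRB in 1% acetic acid 30 min at room temperature, dye solubilised in 10 mM Tris pH 10.5, read at 540. Values expressed relative to untreated control (1.0).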

MCF7 [1] = assay: Antiproliferative activity against human MCF7 cells after 5 days by SRB assay under hypoxic condition; type: functional, cell-based
Outline: (§2)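 MCF7 seeded at 3 × 10^3 per well, adhered 48 h, then equilibrated 6 h at 0.5% O2 in a hypoxia station. Compounds added in hypoxic medium across 0.1–100 μM. After 5 days, proliferation measured by SRB: cold 25% TCA fixation 1 h at 4 °C, SRB in 1% acetic acid 30 min, solubilised in 10 mM Tris pH 10.5, read at 540.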

MCF7 [2] = assay: Antiproliferative activity against human MCF7 cells at 30 uM after 5 days by SRB assay under hypoxic condition; type: functional, cell-based; outline: as §2
SK-BR-3 = assay: Antiproliferative activity against human SKBR3 cells at 100 uM after 5 days by SRB assay under normoxic condition; type: functional, cell-based; outline: as §1
MCF7 [3] = assay: Antiproliferative activity against human MCF7 cells at 10 uM after 5 days by SRB assay under hypoxic condition; type: functional, cell-based; outline: as §2
ZR-75-1 = assay: Antiproliferative activity against human ZR-75-1 cells at 100 uM after 5 days by SRB assay under normoxic condition; type: functional, cell-based; outline: as §1
MDA-MB-361 = assay: Antiproliferative activity against human MDA-MB-361 cells at 100 uM after 5 days by SRB assay under normoxic condition; type: functional, cell-based; outline: as §1
Carbonic anhydrase 9 = Carbonic anhydrase 9 (Homo sapiens, UniProt Q16790); assay: Inhibition of human carbonic anhydrase 9 preincubated for 15 mins measured for 10 to 100 sec using phenol red indicator-based stopped flow assay
Outline: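 In-house recombinant human enzyme; stopped-flow CO2 hydration at 1.7–17 mM CO2, with 0.2 mM phenol red read at 557 nm in 20 mM Hepes pH 7.5 and 20 mM Na2SO4. Inhibitor (diluted from 0.1 mM aqueous stock to 0.01 nM) preincubated with enzyme 15 min at room temperature. Initial rates taken over 10–100 s, uncatalysed rate subtracted. Ki by non-linear least squares, mean of at least three determinations.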

SMILES | Activity (MCF-10A) | Activity (MCF7 [1]) | Activity (MCF7 [2]) | Activity (SK-BR-3) | Activity (MCF7 [3]) | Activity (ZR-75-1) | Activity (MDA-MB-361) | Ki (Carbonic anhydrase 9)
CN(C)c1ccc(NC(=O)Nc2ccc(OS(N)(=O)=O)cc2)cc1 | Active | Dose-dependent effect | Active | Active | Active | Active | Active | 
CCOC(=O)c1ccc(NC(=O)Nc2ccc(OS(N)(=O)=O)cc2)cc1 |  |  |  |  |  |  |  | 8 nM
COc1ccc(NC(=O)Nc2ccc(OS(N)(=O)=O)cc2)cc1 | Active | Dose-dependent effect | Active | Active | Active | Active | Active | 
CCOC(=O)c1cccc(NC(=O)Nc2ccc(OS(N)(=O)=O)cc2)c1 |  |  |  |  |  |  |  | 12 nM
NS(=O)(=O)Oc1ccc(NC(=O)Nc2ccc([N+](=O)[O-])cc2)cc1 | Active | Dose-dependent effect | Active | Active | Active | Active | Active | 
CCOC(=O)c1ccccc1NC(=O)Nc1ccc(OS(N)(=O)=O)cc1 |  |  |  |  |  |  |  | 8 nM
NS(=O)(=O)Oc1ccc(NC(=O)Nc2c(F)c(F)c(F)c(F)c2F)cc1 | Active | Dose-dependent effect | Active | Active | Active | Active | Active | 
NS(=O)(=O)Oc1ccc(NC(=O)Nc2ccc(Cl)cc2)cc1 | Active | Dose-dependent effect | Active | Active | Active | Active | Active | 
NS(=O)(=O)Oc1ccc(NC(=O)NCCc2ccccc2)cc1 | Active | Dose-dependent effect | Active | Active | Active | Active | Active | 
NS(=O)(=O)Oc1ccc(NC(=O)NCCc2cccc3ccccc23)cc1 |  |  |  |  |  |  |  | 15 nM
NS(=O)(=O)Oc1ccc(NC(=O)Nc2ccc(Oc3ccccc3)cc2)cc1 | Active | Dose-dependent effect | Active | Active | Active | Active | Active | 
NS(=O)(=O)Oc1ccc(NC(=O)Nc2ccc(Cc3ccccc3)cc2)cc1 |  |  |  |  |  |  |  | 16 nM
CC(C)(C)OC(=O)N1CCC(NC(=O)Nc2ccc(OS(N)(=O)=O)cc2)CC1 |  |  |  |  |  |  |  | 7 nM
Cc1cc(C)cc(NC(=O)Nc2ccc(OS(N)(=O)=O)cc2)c1 | Active |  | Active | Active | Active | Active | Active | 
NS(=O)(=O)Oc1ccc(NC(=O)Nc2ccc(F)cc2)cc1 | Active | Dose-dependent effect | Active | Active | Active | Active | Active | 
